{"source": "ChEMBL document CHEMBL4145669", "about": "(J Med Chem, 2018)", "key": {"Mus musculus": {"organism": "Mus musculus", "test": "Selectivity index, ratio of pA2 for antagonist activity at mouse MC3R expressed in HEK293 cells to pA2 for antagonist activity at mouse MC4R expressed in HEK293 cells", "assay_type": "cell-based"}, "[1]": {"target": "Melanocyte-stimulating hormone receptor (Mus musculus) (UniProt Q01727)", "sequence (Q01727 whole entry, looked up)": "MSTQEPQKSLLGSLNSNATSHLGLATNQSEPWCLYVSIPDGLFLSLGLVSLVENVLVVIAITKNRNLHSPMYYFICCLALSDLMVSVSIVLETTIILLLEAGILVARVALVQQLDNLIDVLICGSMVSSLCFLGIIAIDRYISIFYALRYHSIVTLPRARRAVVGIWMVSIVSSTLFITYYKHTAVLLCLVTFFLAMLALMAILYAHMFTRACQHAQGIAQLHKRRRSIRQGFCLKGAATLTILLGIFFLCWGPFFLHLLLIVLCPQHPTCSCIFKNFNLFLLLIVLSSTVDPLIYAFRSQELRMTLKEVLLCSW", "test": "Agonist activity at mouse MC1R expressed in HEK293 cells at 100 uM incubated for 2 hrs by AlphaScreen cAMP assay relative to NDP-MSH", "assay_type": "functional, cell-based", "method_in_brief": "(§1)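 HEK293 cells stably expressing mouse MC1R, about 90% confluent, were detached with Versene and suspended at 10,000 cells/μL in stimulation buffer (HBSS, 0.5 mM IBMX, 5 mM HEPES, 0.1% BSA, pH 7.4) with anti-cAMP acceptor beads. Compound was added for 2 h at room temperature in the dark, then donor beads/biotinylated cAMP in lysis buffer for 2 h, followed by AlphaScreen read. Doses went up to 100 μM in duplicate wells, ≥3 experiments. EC50 came from nonlinear regression, with efficacy as a percent of NDP-MSH.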"}, "[2]": {"target": "Melanocortin receptor 5 (Mus musculus) (UniProt P41149)", "sequence (P41149 whole entry)": "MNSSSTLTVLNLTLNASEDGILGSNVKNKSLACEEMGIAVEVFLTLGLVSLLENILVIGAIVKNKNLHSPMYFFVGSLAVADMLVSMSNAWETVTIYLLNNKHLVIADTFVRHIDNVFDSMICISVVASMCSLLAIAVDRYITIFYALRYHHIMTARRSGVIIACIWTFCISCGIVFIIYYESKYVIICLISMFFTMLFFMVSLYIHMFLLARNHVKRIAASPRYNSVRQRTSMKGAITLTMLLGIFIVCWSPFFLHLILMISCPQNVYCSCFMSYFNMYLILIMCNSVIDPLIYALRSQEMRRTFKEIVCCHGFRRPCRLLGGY", "test": "Inverse agonist activity at mouse MC5R expressed in HEK293 cells at 100 uM incubated for 2 hrs by AlphaScreen cAMP assay", "assay_type": "functional, cell-based", "method_in_brief": "(§2)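 In the mouse MC5R HEK293 stable line, cells in IBMX-containing stimulation buffer with anti-cAMP acceptor beads were exposed to compound at up to 100 μM for 2 h at room temperature in the dark. Donor beads/biotinylated cAMP were then added for 2 h before AlphaScreen reading. Signal was normalized to basal response to give a percent difference from basal. Duplicate wells, ≥3 independent experiments.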"}, "Melanocortin receptor 3": {"target": "Melanocortin receptor 3 (Mus musculus, UniProt P33033)", "sequence (P33033 whole entry)": "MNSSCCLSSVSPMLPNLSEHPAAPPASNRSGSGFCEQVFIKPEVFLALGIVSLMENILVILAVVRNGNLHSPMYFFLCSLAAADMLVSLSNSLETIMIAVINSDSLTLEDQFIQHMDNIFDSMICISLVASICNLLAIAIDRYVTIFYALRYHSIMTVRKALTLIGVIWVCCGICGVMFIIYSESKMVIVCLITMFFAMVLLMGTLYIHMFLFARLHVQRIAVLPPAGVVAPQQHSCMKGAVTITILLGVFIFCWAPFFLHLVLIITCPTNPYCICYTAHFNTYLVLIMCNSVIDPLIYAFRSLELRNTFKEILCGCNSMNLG", "test": "Antagonist activity at mouse MC3R expressed in HEK293 cells assessed as reduction in NDP-MSH-induced response incubated for 2 hrs by AlphaScreen cAMP assay based Schild analysis", "assay_type": "functional, cell-based", "details": "read-out: pA2 (converted)"}, "Melanocortin receptor 5": {"target": "Melanocortin receptor 5 (Mus musculus, UniProt P41149)", "sequence (P41149 whole entry)": "as the sequence (P41149 whole entry) above", "test": "Inverse agonist activity at mouse MC5R expressed in HEK293 cells incubated for 2 hrs by AlphaScreen cAMP assay", "assay_type": "functional, cell-based", "method_in_brief": "as §2"}, "[3]": {"target": "Melanocortin receptor 3 (Mus musculus) (UniProt P33033)", "sequence (P33033 whole entry)": "as the sequence (P33033 whole entry) above", "test": "Agonist activity at mouse MC3R expressed in HEK293 cells at 100 uM incubated for 2 hrs by AlphaScreen cAMP assay relative to untreated control", "assay_type": "functional, cell-based"}, "[4]": {"target": "Melanocortin receptor 4 (Mus musculus) (UniProt P56450)", "sequence (P56450 whole entry)": "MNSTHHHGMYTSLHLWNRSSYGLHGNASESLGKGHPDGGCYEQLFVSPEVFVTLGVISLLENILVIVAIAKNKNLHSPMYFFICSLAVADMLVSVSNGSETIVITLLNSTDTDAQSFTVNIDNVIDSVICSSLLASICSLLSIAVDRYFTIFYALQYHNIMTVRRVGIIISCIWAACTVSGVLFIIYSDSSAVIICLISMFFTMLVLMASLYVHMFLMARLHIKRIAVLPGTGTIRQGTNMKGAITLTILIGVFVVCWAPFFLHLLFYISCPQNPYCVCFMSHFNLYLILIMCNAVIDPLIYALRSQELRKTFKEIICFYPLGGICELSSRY", "test": "Agonist activity at mouse MC4R expressed in HEK293 cells at 100 uM incubated for 2 hrs by AlphaScreen cAMP assay relative to untreated control", "assay_type": "functional, cell-based"}, "Melanocortin receptor 4": {"target": "Melanocortin receptor 4 (Mus musculus, UniProt P56450)", "sequence (P56450 whole entry)": "as above", "test": "Antagonist activity at mouse MC4R expressed in HEK293 cells assessed as reduction in NDP-MSH-induced response incubated for 2 hrs by AlphaScreen cAMP assay based Schild analysis", "assay_type": "functional, cell-based", "details": "read-out: pA2 (converted)"}, "[5]": {"target": "Melanocyte-stimulating hormone receptor (Mus musculus) (UniProt Q01727)", "test": "Agonist activity at mouse MC1R expressed in HEK293 cells incubated for 2 hrs by AlphaScreen cAMP assay relative to NDP-MSH", "assay_type": "functional, cell-based", "method_in_brief": "as §1"}, "[6]": {"target": "Melanocyte-stimulating hormone receptor (Mus musculus, UniProt Q01727)", "sequence (Q01727 whole entry)": "as the sequence (Q01727 whole entry, looked up) above", "test": "Agonist activity at mouse MC1R expressed in HEK293 cells incubated for 2 hrs by AlphaScreen cAMP assay", "assay_type": "functional, cell-based", "method_in_brief": "as §1"}, "[7]": {"target": "Melanocortin receptor 4 (Mus musculus) (UniProt P56450)", "test": "Potency index, ratio of pA2 for test compound to pA2 for AGRP for antagonist activity at mouse MC4R expressed in HEK293 cells assessed as reduction in NDP-MSH-induced response incubated for 2 hrs by AlphaScreen cAMP assay based Schild analysis", "assay_type": "functional, cell-based"}}, "note": "Square brackets hold non-standard residues; d marks the D form. Peptide text beside a SMILES is read from it. hPhe = N[C@@H](CCc1ccccc1)C(=O)O; Nle = CCCC[C@H](N)C(=O)O; Dap = NC[C@H](N)C(=O)O", "data": [{"compound": "N=C(N)NCCC[C@@H]1NC(=O)[C@H](CCc2ccccc2)NC(=O)[C@H](Cc2ccccc2)NC(=O)[C@H](CCCNC(=N)N)NC(=O)[C@@H]2CCCN2C(=O)[C@H]2CCCN2C(=O)[C@H](Cc2ccccc2)NC(=O)[C@H](CO)NC1=O", "note": "(cyclo(RF[hPhe]RSF[dP]P))", "values": [{"measurement": "Ratio", "setting": "Mus musculus", "value": 13}, {"measurement": "Activity", "setting": "[1]", "value": 30, "unit": "%"}, {"measurement": "Activity", "setting": "[2]", "value": "< 20", "unit": "%"}, {"measurement": "Kb", "setting": "Melanocortin receptor 3", "value": 20, "unit": "nM"}, {"measurement": "EC50", "setting": "Melanocortin receptor 5", "value": "> 100000", "unit": "nM"}, {"measurement": "Activity", "setting": "[3]", "value": "< 20", "unit": "%"}, {"measurement": "Activity", "setting": "[4]", "value": "< 20", "unit": "%"}, {"measurement": "Kb", "setting": "Melanocortin receptor 4", "value": 1.58, "unit": "nM"}]}, {"compound": "N=C(N)NCCC[C@@H]1NC(=O)[C@@H]2CCCN2C(=O)[C@H]2CCCN2C(=O)[C@H](Cc2ccccc2)NC(=O)[C@H](CO)NC(=O)[C@H](CC(N)=O)NC(=O)[C@H](CCc2ccccc2)NC(=O)[C@H](Cc2ccccc2)NC1=O", "values": [{"measurement": "Ratio", "setting": "Mus musculus", "value": 130}, {"measurement": "Activity", "setting": "[1]", "value": 40, "unit": "%"}, {"measurement": "Activity", "setting": "[2]", "value": "< 20", "unit": "%"}, {"measurement": "Kb", "setting": "Melanocortin receptor 3", "value": 316, "unit": "nM"}, {"measurement": "EC50", "setting": "Melanocortin receptor 5", "value": "> 100000", "unit": "nM"}, {"measurement": "Activity", "setting": "[3]", "value": "< 20", "unit": "%"}, {"measurement": "Activity", "setting": "[4]", "value": "< 20", "unit": "%"}, {"measurement": "Kb", "setting": "Melanocortin receptor 4", "value": 2.51, "unit": "nM"}]}, {"compound": "N=C(N)NCCC[C@@H]1NC(=O)[C@@H]2CCCN2C(=O)[C@H]2CCCN2C(=O)[C@H](Cc2ccccc2)NC(=O)[C@H](CO)NC(=O)[C@H](CN)NC(=O)[C@H](Cc2ccccc2)NC(=O)[C@H](Cc2ccccc2)NC1=O", "values": [{"measurement": "Ratio", "setting": "Mus musculus", "value": 170}, {"measurement": "Activity", "setting": "[2]", "value": "< 20", "unit": "%"}, {"measurement": "Kb", "setting": "Melanocortin receptor 3", "value": 158, "unit": "nM"}, {"measurement": "Activity", "setting": "[5]", "value": 85, "unit": "%"}, {"measurement": "EC50", "setting": "Melanocortin receptor 5", "value": "> 100000", "unit": "nM"}, {"measurement": "Activity", "setting": "[3]", "value": "< 20", "unit": "%"}, {"measurement": "Activity", "setting": "[4]", "value": "< 20", "unit": "%"}, {"measurement": "Kb", "setting": "Melanocortin receptor 4", "value": 0.794, "unit": "nM"}, {"measurement": "EC50", "setting": "[6]", "value": 600, "unit": "nM"}]}, {"compound": "C[C@@H]1NC(=O)[C@H](CN)NC(=O)[C@H](CCc2ccccc2)NC(=O)[C@H](Cc2ccccc2)NC(=O)[C@H](CCCNC(=N)N)NC(=O)[C@@H]2CCCN2C(=O)[C@H]2CCCN2C(=O)[C@H](Cc2ccccc2)NC1=O", "values": [{"measurement": "Ratio", "setting": "Mus musculus", "value": 100}, {"measurement": "Activity", "setting": "[2]", "value": "< 20", "unit": "%"}, {"measurement": "Kb", "setting": "Melanocortin receptor 3", "value": 79.4, "unit": "nM"}, {"measurement": "Activity", "setting": "[5]", "value": 70, "unit": "%"}, {"measurement": "EC50", "setting": "Melanocortin receptor 5", "value": "> 100000", "unit": "nM"}, {"measurement": "Activity", "setting": "[3]", "value": "< 20", "unit": "%"}, {"measurement": "Activity", "setting": "[4]", "value": "< 20", "unit": "%"}, {"measurement": "Kb", "setting": "Melanocortin receptor 4", "value": 0.794, "unit": "nM"}, {"measurement": "EC50", "setting": "[6]", "value": 560, "unit": "nM"}]}, {"compound": "CCCC[C@@H]1NC(=O)[C@H](CO)NC(=O)[C@H](CN)NC(=O)[C@H](CCc2ccccc2)NC(=O)[C@H](Cc2ccccc2)NC(=O)[C@H](CCCNC(=N)N)NC(=O)[C@@H]2CCCN2C(=O)[C@H]2CCCN2C1=O", "note": "(cyclo(RF[hPhe][Dap]S[Nle][dP]P))", "values": [{"measurement": "Ratio", "setting": "Mus musculus", "value": 630}, {"measurement": "Ratio", "setting": "[7]", "value": "3 to 6"}, {"measurement": "Activity", "setting": "[1]", "value": "< 20", "unit": "%"}, {"measurement": "Activity", "setting": "[2]", "value": "< 20", "unit": "%"}, {"measurement": "Kb", "setting": "Melanocortin receptor 3", "value": 200, "unit": "nM"}, {"measurement": "EC50", "setting": "Melanocortin receptor 5", "value": "> 100000", "unit": "nM"}, {"measurement": "Activity", "setting": "[3]", "value": "< 20", "unit": "%"}, {"measurement": "Activity", "setting": "[4]", "value": "< 20", "unit": "%"}, {"measurement": "Kb", "setting": "Melanocortin receptor 4", "value": 0.316, "unit": "nM"}, {"measurement": "EC50", "setting": "[6]", "value": "> 100000", "unit": "nM"}]}, {"compound": "CCCC[C@@H]1NC(=O)[C@H](C)NC(=O)[C@H](CCCNC(=N)N)NC(=O)[C@H](Cc2ccccc2)NC(=O)[C@H](Cc2ccccc2)NC(=O)[C@H](CCCNC(=N)N)NC(=O)[C@@H]2CCCN2C(=O)[C@H]2CCCN2C1=O", "note": "(cyclo(RFFRA[Nle][dP]P))", "values": [{"measurement": "Ratio", "setting": "Mus musculus", "value": 46}, {"measurement": "Activity", "setting": "[1]", "value": "< 20", "unit": "%"}, {"measurement": "Activity", "setting": "[2]", "value": "< 20", "unit": "%"}, {"measurement": "Kb", "setting": "Melanocortin receptor 3", "value": 31.6, "unit": "nM"}, {"measurement": "EC50", "setting": "Melanocortin receptor 5", "value": "> 100000", "unit": "nM"}, {"measurement": "Activity", "setting": "[3]", "value": "< 20", "unit": "%"}, {"measurement": "Activity", "setting": "[4]", "value": "< 20", "unit": "%"}, {"measurement": "Kb", "setting": "Melanocortin receptor 4", "value": 0.794, "unit": "nM"}, {"measurement": "EC50", "setting": "[6]", "value": "> 100000", "unit": "nM"}]}, {"compound": "N=C(N)NCCC[C@@H]1NC(=O)[C@H](Cc2ccccc2)NC(=O)[C@H](Cc2ccccc2)NC(=O)[C@H](CCCNC(=N)N)NC(=O)[C@@H]2CCCN2C(=O)[C@H]2CCCN2C(=O)[C@H](Cc2ccccc2)NC(=O)[C@H](CO)NC1=O", "values": [{"measurement": "Ratio", "setting": "Mus musculus", "value": 79}, {"measurement": "Activity", "setting": "[1]", "value": "< 20", "unit": "%"}, {"measurement": "Activity", "setting": "[2]", "value": "< 20", "unit": "%"}, {"measurement": "Kb", "setting": "Melanocortin receptor 3", "value": 79.4, "unit": "nM"}, {"measurement": "EC50", "setting": "Melanocortin receptor 5", "value": "> 100000", "unit": "nM"}, {"measurement": "Activity", "setting": "[3]", "value": "< 20", "unit": "%"}, {"measurement": "Activity", "setting": "[4]", "value": "< 20", "unit": "%"}, {"measurement": "Kb", "setting": "Melanocortin receptor 4", "value": 1, "unit": "nM"}, {"measurement": "EC50", "setting": "[6]", "value": "> 100000", "unit": "nM"}]}, {"compound": "CCCC[C@@H]1NC(=O)[C@H](C)NC(=O)[C@H](CC(N)=O)NC(=O)[C@H](CCc2ccccc2)NC(=O)[C@H](Cc2ccccc2)NC(=O)[C@H](CCCNC(=N)N)NC(=O)[C@@H]2CCCN2C(=O)[C@H]2CCCN2C1=O", "values": [{"measurement": "Ratio", "setting": "Mus musculus", "value": 250}, {"measurement": "Activity", "setting": "[1]", "value": "< 20", "unit": "%"}, {"measurement": "Activity", "setting": "[2]", "value": "< 20", "unit": "%"}, {"measurement": "Kb", "setting": "Melanocortin receptor 3", "value": 631, "unit": "nM"}, {"measurement": "EC50", "setting": "Melanocortin receptor 5", "value": "> 100000", "unit": "nM"}, {"measurement": "Activity", "setting": "[3]", "value": "< 20", "unit": "%"}, {"measurement": "Activity", "setting": "[4]", "value": "< 20", "unit": "%"}, {"measurement": "Kb", "setting": "Melanocortin receptor 4", "value": 2.51, "unit": "nM"}, {"measurement": "EC50", "setting": "[6]", "value": "> 100000", "unit": "nM"}]}]}
